Calls of active or inactive are those of the source. The rule behind the calls is not given here.
Assays:
Quadruplex DNA [1] = test: Displacement of thiazole orange from human c-Myc G-quadruplex DNA after 5 mins in presence of KCl by fluorescence assay; type: nucleic-acid assay
Outline: (§1)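 Thiazole orange displacement from a G4 DNA–TO complex (1 µM TO + 0.5 µM G4 DNA) in 10 mM Tris-HCl pH 7.4, 100 mM KCl, 0.1 mM EDTA. Ligand was added in increasing steps, with 5 min incubation each. Fluorescence read at ex 501/em 531 nm; % displacement = 100 − (Ft/F0 × 100). DC50 is the ligand concentration giving 50% displacement, read from plots; average of two independent experiments.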

Quadruplex DNA [2] = test: Binding affinity to human VEGF G-quadruplex DNA assessed as change in melting temperature in presence of KCl by CD spectroscopic method; type: nucleic-acid assay
Outline: (§2)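 CD melting of 5 µM G4 DNA in 10 mM Tris-HCl pH 7.4, 25 mM KCl, 0.1 mM EDTA. Ligand was present during folding (heating, slow cooling). Spectra 200–400 nm over 20–96 °C in 2 °C steps, buffer blank subtracted. Tm was taken from normalized ellipticity at the positive maximum (262 nm for promoter G4s). ΔTm = ligand-bound minus DNA alone; average of two independent experiments.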

Quadruplex DNA [3] = test: Binding affinity to human c-Kit1 G-quadruplex DNA assessed as stabilization of parallel stranded topology after 5 mins in presence of KCl by CD spectroscopic method; type: nucleic-acid assay
Outline: (§3)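 CD spectra of 5 µM G4 DNA in 10 mM Tris-HCl pH 7.4, 100 mM KCl, 0.1 mM EDTA, with or without ligand. Mixtures were heated 95 °C for 5 min and slowly cooled to room temperature. Recorded 200–400 nm at 25 °C, 100 nm/min, 2 s response, 1 cm cell; average of three scans.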

Quadruplex DNA [4] = test: Binding affinity to human c-Myc G-quadruplex DNA assessed as change in melting temperature in presence of KCl by CD spectroscopic method; type: nucleic-acid assay; outline: as §2
Quadruplex DNA [5] = test: Binding affinity to human Bcl2 G-quadruplex DNA at 0.6 uM after 5 mins in presence of KCl by fluorescence spectroscopic method; type: nucleic-acid assay
Outline: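 Fluorescence titration at 25 °C with 0.6 µM ligand in 10 mM Tris-HCl pH 7.4, 100 mM KCl, 0.1 mM EDTA. Preformed G4 DNA was added stepwise, with 5 min incubation before each spectrum. Excitation 330 nm; emission 350–550 nm, slit 5 nm.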

Quadruplex DNA [6] = test: Displacement of thiazole orange from human c-Kit2 G-quadruplex DNA after 5 mins in presence of KCl by fluorescence assay; type: nucleic-acid assay; outline: as §1
Quadruplex DNA [7] = test: Binding affinity to human c-Kit2 G-quadruplex DNA assessed as stabilization of parallel stranded topology after 5 mins in presence of KCl by CD spectroscopic method; type: nucleic-acid assay; outline: as §3
Quadruplex DNA [8] = test: Displacement of thiazole orange from human c-Kit1 G-quadruplex DNA after 5 mins in presence of KCl by fluorescence assay; type: nucleic-acid assay; outline: as §1
Quadruplex DNA [9] = test: Binding affinity to human 77-mer c-Myc G-quadruplex DNA assessed as inhibition of Taq DNA polymerase-mediated DNA synthesis by measuring generation of premature chain termination products using 32P-labeled primer after 30 mins by polymerase stop assay; type: nucleic-acid assay
Outline: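 Template of 10 nM single-stranded 77-mer c-MYC with the G-quadruplex-forming sequence, annealed to 32P-labeled plus cold primer (15 nM) in Tris-HCl pH 7.4 with 5 mM KCl. Annealing was 95 °C for 5 min then slow cooling, with ligand added before annealing. Extension with Taq polymerase (5 mM MgCl2, 0.5 mM DTT, 0.2 mM dNTPs) ran 30 min at 48 or 40 °C. Products were resolved on 15% urea denaturing PAGE and read by phosphorimaging.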

Quadruplex DNA [10] = test: Stabilization of VEGF G-quadruplex DNA in human HeLa cells assessed as decrease in VEGF mRNA level at 5 uM after 24 hrs by RT-PCR method relative to control; type: cell-based; parameters: scale not given: the % may be the effect or the level left
Outline: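 HeLa cells exposed to increasing ligand concentrations (5 and 10 µM named) for 24 h, with DMSO-treated cells as control. Total RNA was extracted with TRI reagent and DNase I-treated. c-MYC and VEGF transcripts were quantified by qRT-PCR, normalized to GAPDH, and expressed as relative fold change.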

DC50 (Quadruplex DNA [1]): 830 nM
ΔTm (Quadruplex DNA [2]): 11.3 °C
Activity (Quadruplex DNA [3]): Active
ΔTm (Quadruplex DNA [4]): 7.35 °C
Activity (Quadruplex DNA [5]): Active
DC50 (Quadruplex DNA [6]): 650 nM
Activity (Quadruplex DNA [7]): Active
DC50 (Quadruplex DNA [8]): 860 nM
Activity (Quadruplex DNA [9]): Dose-dependent effect
SMILES: CN(C)CCCCn1c2ccc(-c3nc4ccc(N5CCN(CCO)CC5)cc4[nH]3)cc2c2cc(-c3nc4ccc(N5CCN(CCO)CC5)cc4[nH]3)ccc21
Activity (Quadruplex DNA [10]): 44%

— ChEMBL document CHEMBL4196021, “Targeting G-quadruplex DNA structures in the telomere and oncogene promoter regions by benzimidazole‒carbazole ligands” (Eur J Med Chem, 2018)
